An excerpt weighted towards active compounds, which were near 1.4% of everything screened.
UCH37 DUB inh – human UCH37 deubiquitinating enzyme inhibition; actives 0.33% (n = 330,000); purified proteasome/UCH37, Ub-AMC cleavage fluorescence; AID 588478; inhibition, % (test concentration not listed); Q9Y5K5;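 active means mean inhibition over replicate wells above about 20%, limit read from the data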;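 further: 0% = compound-free wells with enzyme and 100% = wells lacking proteasome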
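assay system = human UCH37 enzyme supplied as purified proteasome complex | amount = proteasome at 0.15 nM in the dispensed enzyme solution | schedule = 30 min compound-proteasome preincubation then 25 min substrate reaction, room temperature | measured by = fluorescence, ex 355 nm, em 460 nm | benchmarks = no-proteasome wells (full inhibition) and compound-free wells (no inhibition)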
Tb MetRS inh – Trypanosoma brucei MetRS inhibition; purified T. brucei MetRS, ATP depletion, Kinase-Glo luminescence; inhibition, % at 11.9 µM; actives 0.4% (n = 360,000);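 active means inhibition above a per-plate cutoff of the control wells' mean inhibition plus 3 SD, cut at about 5.5% in these data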;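 further: 0% = DMSO wells median and 100% = median of wells with control inhibitor compound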
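Material – parasite MetRS enzyme · Medium – HEPES-MgCl2-KCl buffer plus DTT, spermine, BSA, pyrophosphatase · Reagent – ATP, methionine and E. coli bulk tRNA substrates · Times – 15 min enzyme-compound preincubation, 2 h reaction, 10 min detection, 25 °C · Measured by – luminescence of leftover ATP · Evaluation – percent inhibition relative to median high and low control wells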
Rin1-Abl PPI inh – blocks binding of human Rin1 to Abl; TR-FRET Rin1/Abl binding, biochemical; inhibition, % at 7.35 µM; actives 0.4% (n = 360,000); AID 588664; in the data active means inhibition above about 5%, passing the limit was not always enough
ATG4B inh – ATG4B (human) cysteine protease inhibition | ATG4B cleavage of LC3-PLA2, NBD-HPC fluorescence, 1 h | inhibition, % at 8.33 µM | actives 0.51% (n = 340,000) | AID 504462; in the data active means inhibition above about 40%
* = called active by the depositor; x = not tested or not shown.

SMILES	UCH37 DUB inh	Tb MetRS inh	Rin1-Abl PPI inh	ATG4B inh
O=C(OCC(=O)N1CCCC1)c1cc(F)c(F)cc1Cl	4	1	3	-2
CN(C)/C=C/C(=O)c1ccc(-n2cccc2)cc1	22*	0	2	-6
Cc1ccc(-c2nn(-c3ccccc3)cc2/C=C2\SC(=S)N(CC(=O)O)C2=O)cc1	21*	0	0	6
CCOCCn1c(COc2ccc(C)cc2)nc2ccccc21	6	0	0	5
N#C/C(=C/c1ccc(Sc2nc3ccccc3[nH]2)o1)c1cccc(Br)c1	-14	19*	-2	-12
O=C1c2ccccc2C(=O)C12OC2c1cccc2ccccc12 (stereo not given)	24*	0	13*	-15
CCOc1cc(C(c2c(C)[nH][nH]c2=O)c2c(C)[nH][nH]c2=O)ccc1OS(=O)(=O)c1ccccc1	9	0	2	-7
COc1ccc(C(=O)NCCN2CCOCC2)cc1[N+](=O)[O-]	6	0	1	-11
Cc1ccccc1NC(=O)NC1(C(=O)NCCCN2CCOCC2)CCCCC1	35*	0	5	x
Cc1c(C)c(C)c(C(=O)c2ccc(NC(=O)c3ccccc3C(=O)O)cc2)c(C)c1C	5	-1	-1	94*
Cc1ccc(OCCSCc2nc3ccccc3[nH]2)cc1	2	6.8*	1	-8
CCC(=O)N1Cc2ccccc2-c2ccccc2C1=O	2	x	x	41*
O=C1CCCC(O)=C1N=Nc1ccc2c(c1)OCO2	20*	-1	-12	-5
COc1ccc(/C=C2/C(=O)N(c3ccccc3)N=C2C)cc1	5	1	8.1*	-4
C[C@H](CO)N1C[C@H](C)[C@@H](CN(C)Cc2ccncc2)Oc2c(NC(=O)C3CCCCC3)cccc2C1=O	2	0	3	1
Cc1nn(Cc2ccccc2)c(C)c1/C=N/NC(=O)c1cccnc1	x	0	3	-4
COC(=O)C1CSC(C)(C)C(=O)N1 (stereo not given)	-1	-1	-4	6
C[C@H](O)[C@@H]1C(=O)N2CCc3c([nH]c4ccccc34)[C@@H]2C[C@@H]1N(C)C(=O)Nc1ccccc1	x	2	-4	x
CC(C)c1ccc(S(=O)(=O)/N=C2/C=C(Sc3ncn[nH]3)C(=O)c3ccccc32)cc1	x	1	7.7*	1
C[C@@H]1O[C@@H](OC[C@@H]2O[C@H](Oc3c(-c4ccc(O)cc4)oc4cc(O)cc(O)c4c3=O)[C@@H](O)[C@H](O)[C@H]2O)[C@H](O)[C@H](O)[C@H]1O	4	0	0	-8
CC1=C(C#N)C(=O)NC(=O)/C1=C\c1ccc(-c2cc(C)c(C)cc2[N+](=O)[O-])o1	20*	0	-2	32
Fc1cccc(COc2ccccc2CNc2ccccc2)c1	0	-1	2	20
O=C(O)c1ccccc1C(=O)Nc1ccc(S(=O)(=O)N2CCCC2)cc1	0	-2	1	5
COc1cc(CCN=Cc2cc(Cl)cc(Cl)c2O)c([N+](=O)[O-])cc1OC	x	0	1	x
C=CCc1ccccc1Oc1cc(OC)nc(N)n1	0	0	0	-8
SMILES	UCH37 DUB inh	Tb MetRS inh	Rin1-Abl PPI inh	ATG4B inh
O=C(CSc1nnc(COc2ccccc2)n1Cc1ccco1)c1ccc(F)cc1	3	0	-3	12
O=C(Nc1ccccc1)/C(=C\c1ccccc1)NC(=O)c1ccco1	0	-1	-2	-1
COc1cccc(C=NNC(=O)CCc2c(C)n[nH]c2C)c1	29*	x	x	x
COC(=O)C1=C(N)Oc2cc(C)n(CC3CCCO3)c(=O)c2C1c1ccc(Cl)c(Cl)c1 (stereo not given)	3	38*	2	-1
C=CCOc1ccc(C2C3=C(CCCC3=O)N(CC(=O)O)C3=C2C(=O)CCC3)cc1OCC	0	0	2	5
COc1ccc(N2CCN(C(=O)CSc3nnc(-c4cccnc4)n3-c3ccc(F)cc3)CC2)cc1	1	-1	0	-21
COc1ccc(NC(=O)COC(=O)COc2ccc(Br)cc2)cc1	5	1	2	-3
O=C(CSc1nc(O)c(Cc2ccccc2F)c(=O)[nH]1)N1CCCCCC1	3	-1	4	-3
COc1ccc(NC(=O)c2cc3cccc(OC)c3oc2=Nc2ccc(C(=O)O)cc2)cc1OC	24*	-1	3	-22
Cc1ccc(S(=O)(=O)/N=C2\C=C(Nc3cccc(C(=O)O)c3)C(=O)c3ccccc32)cc1	x	2	1	37
O=C1c2ccccc2C(=O)c2c1oc(C(F)(F)F)c2C(=O)c1ccccc1	24*	0	3	4
O=C(O)/C=C1\NC(=O)c2ccccc21	5	-1	-2	-5
c1ccc(SCc2nc3ccccc3[nH]2)cc1	4	6.5*	3	13
Cc1ccccc1OCC(=O)NNC(=O)CCc1ccccc1	5	0	-1	1
O=c1cc(-c2ccsc2)oc2ccc(-c3ccc4cc[nH]c4c3)cc12	-3	0	2	20
O=C(N/C(=C\c1ccc(Br)cc1)c1nc2ccccc2[nH]1)c1ccco1	-33	0	0	7
CCCCc1nnc(NC(=O)c2ccc(-n3cncn3)c([N+](=O)[O-])c2)s1	7	3	-1	-6
CC(=O)N1CCN(c2ccc(NC(=O)c3ccccc3Cl)cc2)CC1	x	0	0	3
CS(=O)(=O)c1ccc(Cl)c(NC(=O)c2ccc3ccccc3c2)c1	3	0	-5	-8
O=C1NNC(c2ccccc2)=N/C1=C\c1ccccc1	23*	-1	0	3
O=C(O)CN1C(=O)/C(=C\c2cn(CC(=O)N3CCOCC3)c3ccccc23)SC1=S	24*	0	0	2
O=C(N/N=C/c1cccc([N+](=O)[O-])c1)c1cc(-c2ccc3c4c(cccc24)CC3)n[nH]1	x	-1	-5	-2
COC(C[C@H]1O[C@@H]1[C@@H](O)[C@H](C)OCc1ccccc1)OC	3	0	1	-10
COc1cccc(-n2c(SCC(N)=O)nnc2-c2c[nH]c3ccccc23)c1	-2	11*	-4	-4
CC(C)=CC(=O)Nc1nnc(C)s1	28*	0	5	2
SMILES	UCH37 DUB inh	Tb MetRS inh	Rin1-Abl PPI inh	ATG4B inh
Nc1nc(NC(=O)c2ccc(F)cc2)ns1	27*	0	-1	-2
Cc1c(N=Cc2cc(Br)cc(Br)c2O)cccc1C(=O)O	5	0	0	46*
CC(C)(C)NC(=O)NC(=O)COC(=O)COc1ccc2c(c1)CCC2	20*	-1	1	-14
O=C(Nc1ccccc1N1CCCC1)c1ccco1	2	-1	-1	3
Cc1cc(NC(=O)COc2cccc(Oc3ccccc3)c2)no1	5	-1	0	14
Cc1cc(-c2csc(NC(=O)c3ccc(=O)[nH]c3)n2)c(C)n1Cc1ccco1	1	1	8.3*	-6
CC(C)(C)C(C(=O)Oc1ccccc1)c1ccccc1 (stereo not given)	24*	0	3	4
CS(=O)(=O)Oc1ccc(/C=C2\C(=N)N3N=C(CC(=O)N4CCOCC4)SC3=NC2=O)cc1Cl	2	1	1	2
Cc1nc(SCc2ccc(O)c([N+](=O)[O-])c2)c([N+](=O)[O-])[nH]1	20*	0	-5	2
O=C(Cn1cnc2ccccc21)Nc1cccc(S(=O)(=O)N2CCCC2)c1	-2	36*	2	-3
CCOC(=O)NC(=O)/C(C#N)=C\Nc1sccc1C(=O)OC	28*	0	-5	-4
